One block for each compound: values may come before it.
Experiments:
Cavia porcellus [1] = assay: In vivo activity for topical application using LTB4-induced […] intradermal chemotaxis assay.; type: functional
Cavia porcellus [2] = assay: In vivo […] (oral) SCOA-induced colitis activity of the compound.; type: functional
Method in brief: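 Guinea pig colitis induced under light anesthesia by a single intrarectal enema of 4% acetic acid. Oral dosing 30 min before induction. Colonic MPO activity measured after 24 h. ED50 is in mg/kg.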

HL-60 [3] = assay: Inhibitory activity against LTB4 production in HL60s.; type: functional, cell-based; conditions: Homo sapiens
HL-60 [4] = assay: Inhibitory activity against PGE-2 production in HL60s.; type: functional, cell-based; conditions: Homo sapiens
Homo sapiens [5] = species: Homo sapiens; assay: Inhibitory activity against LTB4 production in PMNs.; type: functional, organism-based
Homo sapiens [6] = species: Homo sapiens; assay: Potency against LTB4 binding to its receptor on eosinophils.; type: functional, organism-based
Homo sapiens [7] = species: Homo sapiens; assay: Potency against LTB4-induced eosinophil chemotaxis.; type: functional, organism-based
Homo sapiens [8] = species: Homo sapiens; assay: Inhibitory activity against HETE-induced chemotaxis; type: functional, organism-based
Homo sapiens [9] = species: Homo sapiens; assay: Tested for the ability to inhibit Leukotriene B4 (LTB4) induced chemotaxis. (Test compound added to upper and lower wells.); type: functional, organism-based
Method in brief: (§1)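 Test compound is placed in both upper and lower wells. After 90 min at 37 °C, migrated cells in the lower well are Coulter-counted. Inhibition is computed after subtracting the HBSS random-migration mean.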

Homo sapiens [10] = species: Homo sapiens; assay: Tested for the ability to inhibit Leukotriene B4 (LTB4) induced degranulation.; type: functional, organism-based
Method in brief: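 Human neutrophils (3 × 10⁶ in 1 mL HBSS) pretreated with 5 μg cytochalasin B for 5 min at 37 °C, then with test compound for 7 min, then stimulated with 5 × 10⁻⁸ M LTB₄ for 2 min. MPO in pellet and supernatant read spectrophotometrically (o-dianisidine/peroxide). Release is expressed as percent of total MPO after subtracting basal.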

Mus musculus [11] = assay: In vivo murine (intracolonic) SCOA-induced colitis activity of the compound.; type: functional
Method in brief: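 Mouse colitis induced under light anesthesia by a single intrarectal enema of 3% acetic acid. Test compound given intrarectally 1 h before and 1 h after instillation. Colonic MPO assessed at 24 h. ED50 is in mg/kg.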

Mus musculus [12] = assay: In vivo murine epidermal inflammation for topical application.; type: functional
Method in brief: (§2)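 PMA (25 μg) in acetone applied to the dorsal surface of one mouse ear, with vehicle on the other ear. Test compound applied topically with the PMA in acetone. At 18 h, ears were removed and weighed. Edema is weight gain versus the contralateral ear, and MPO was also assayed. ED50 is in mg.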

Canis lupus familiaris [13] = assay: In vivo activity for oral administration using LTB4-induced canine intradermal chemotaxis assay.
Canis lupus familiaris [14] = assay: In vivo activity for intravenous administration using LTB4-induced canine intradermal chemotaxis assay.
Leukotriene B4 receptor = Leukotriene B4 receptor (Homo sapiens, UniProt Q9NPC1+Q15722); assay: Inhibition of Leukotriene B4 (LTB4) induced chemotaxis.; type: functional
[15] = target: T1, Leukotriene B4 receptor 1 (Homo sapiens, UniProt Q15722); assay: Binding affinity for Leukotriene B4 (LTB4) receptor
Method in brief: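 Human blood neutrophils (dextran sedimentation, Ficoll-paque, hypotonic lysis without BSA), 4 × 10⁶ cells with 0.6 nM [³H]LTB₄ ± test compound in 1 mL HBSS, 0 °C for 45 min; 30 μM NDGA present in some assays. Glass-fibre filtration with ice-cold HBSS washes.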

Homo sapiens [16] = species: Homo sapiens; assay: Tested for the ability to inhibit Leukotriene B4 (LTB4) induced chemotaxis. (Test compound added to upper and lower wells); type: functional, organism-based; method in brief: as §1
Cavia porcellus [17] = assay: In vivo guinea pig (oral) SCOA-induced colitis activity of the compound.
Cavia porcellus [18] = assay: In vivo activity for oral administration using LTB4-induced guinea pig intradermal chemotaxis assay.
Cavia porcellus [19] = assay: In vivo activity for intravenous administration using LTB4-induced guinea pig intradermal chemotaxis assay.
Homo sapiens [20] = species: Homo sapiens; assay: Tested for the ability to inhibit Leukotriene B4 (LTB4) induced chemotaxis. Test compound added to upper and lower wells.; type: functional, organism-based; method in brief: as §1
[21] = target: T1, Leukotriene B4 receptor 1; assay: Binding affinity towards Leukotriene B4 (LTB4) Receptor. Experiment conducted in the absence of NDGA.
Method in brief: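 Human neutrophils isolated with dextran sedimentation, Ficoll-paque and BSA-free hypotonic lysis. 4 × 10⁶ cells incubated with 0.6 nM [³H]LTB₄ ± test compound in 1 mL HBSS at 0 °C for 45 min, no NDGA. Bound ligand separated by glass-fibre filtration. Specific binding is total minus binding not displaced by 0.1 μM unlabeled LTB₄.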

Homo sapiens [22] = species: Homo sapiens; assay: Inhibition of 12-(R)-hydroxyeicosatetraenoic acid (HETE)-induced chemotaxis; type: functional, organism-based
Homo sapiens [23] = species: Homo sapiens; assay: Inhibition of fMLP-induced degranulation in the PMN degranulation assay; type: functional, organism-based
Homo sapiens [24] = species: Homo sapiens; assay: Inhibition of fMLP-induced chemotaxis; type: functional, organism-based
Mus musculus [25] = assay: Compound measured by topical application using Murine epidermal inflammation assay; type: functional; method in brief: as §2

T1 sequence (Q15722 whole entry): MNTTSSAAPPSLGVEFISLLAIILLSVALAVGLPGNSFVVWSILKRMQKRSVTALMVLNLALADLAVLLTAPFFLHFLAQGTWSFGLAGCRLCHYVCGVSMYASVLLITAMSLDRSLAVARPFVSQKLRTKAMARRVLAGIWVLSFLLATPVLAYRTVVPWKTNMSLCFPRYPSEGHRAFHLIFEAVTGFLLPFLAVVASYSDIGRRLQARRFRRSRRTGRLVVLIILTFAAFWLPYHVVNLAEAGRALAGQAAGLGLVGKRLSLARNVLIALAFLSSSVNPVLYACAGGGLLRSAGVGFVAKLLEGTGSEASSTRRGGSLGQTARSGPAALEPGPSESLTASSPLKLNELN

SMILES: CCCc1c(OCCCOc2ccc(-c3csc(N)n3)c(OC)c2CCC)ccc2c1OC(C(=O)O)CC2 (stereo not given)
IC50 (Leukotriene B4 receptor): 1500 nM
IC50 [15]: 320 nM

SMILES: CCCc1c(OCCCOc2ccc(C(N)=O)c(OC)c2CCC)ccc2c1OC(C(=O)O)CC2 (stereo not given)
IC50 (Homo sapiens [10]; Homo sapiens): 920 nM
IC50 (Leukotriene B4 receptor): 350 nM
IC50 [15]: 140 nM

SMILES: CCCc1c(OCCCOc2ccc(C(C)=O)c(OC)c2CCC)ccc2c1OC(C(=O)O)CC2 (stereo not given) [SC-41390]
ED50 (Cavia porcellus [1]): 340 ng
IC50 (Homo sapiens [16]): 832 nM
IC50 (Homo sapiens [10]; Homo sapiens): 920 nM
ED50 (Mus musculus [11]; Mus musculus, read-out: ED50): 28 mg/kg
ED50 (Cavia porcellus [17]): 20 mg/kg
ED50 (Cavia porcellus [18]): 1.7 mg/kg
ED50 (Cavia porcellus [19]): 0.5 mg/kg

SMILES: CCCc1c(OCCCOc2ccc(-c3csc(SC)n3)c(OC)c2CCC)ccc2c1OC(C(=O)O)CC2 (stereo not given)
IC50 (Leukotriene B4 receptor): 18600 nM
IC50 [15]: 2800 nM

SMILES: CCCc1c(OCCCOc2ccc(-c3coc(C)n3)c(OC)c2CCC)ccc2c1OC(C(=O)O)CC2 (stereo not given)
IC50 (Leukotriene B4 receptor): > 10000 nM
IC50 [15]: 1100 nM

SMILES: CCCc1c(OCCCOc2ccc(-c3cc[nH]n3)c(OC)c2CCC)ccc2c1OC(C(=O)O)CC2 (stereo not given)
IC50 (Leukotriene B4 receptor): 1200 nM
IC50 [15]: 610 nM

SMILES: CCCc1c(OCCCOc2ccc(-c3c[nH]nn3)c(OC)c2CCC)ccc2c1OC(C(=O)O)CC2 (stereo not given)
IC50 (Homo sapiens [20]): 88 nM
IC50 (Homo sapiens [10]; Homo sapiens): 130 nM
IC50 [21]: 5.2 nM

SMILES: CCCc1c(OCCCOc2ccc(-c3ccno3)c(OC)c2CCC)ccc2c1OC(C(=O)O)CC2 (stereo not given)
IC50 (Leukotriene B4 receptor): 1600 nM
IC50 [15]: 770 nM

SMILES: CCCc1c(OCCCOc2ccc(-c3csc(S)n3)c(OC)c2CCC)ccc2c1OC(C(=O)O)CC2 (stereo not given)
IC50 (Homo sapiens [10]; Homo sapiens): 1200 nM
IC50 (Leukotriene B4 receptor): 520 nM
IC50 [15]: 890 nM

SMILES: CCCc1c(OCCCOc2ccc(-c3c[nH]c(SCc4ccccc4)n3)c(OC)c2CCC)ccc2c1OC(C(=O)O)CC2 (stereo not given)
IC50 (Homo sapiens [20]): 430 nM
IC50 [21]: 750 nM

SMILES: CCCc1c(OCCCOc2ccc(-c3csc(OC)n3)c(OC)c2CCC)ccc2c1OC(C(=O)O)CC2 (stereo not given)
IC50 (Leukotriene B4 receptor): > 10000 nM
IC50 [15]: 1150 nM

SMILES: CCCc1c(OCCCOc2ccc(-c3csc(SCc4ccccc4)n3)c(OC)c2CCC)ccc2c1OC(C(=O)O)CC2 (stereo not given)
IC50 (Leukotriene B4 receptor): > 10000 nM
IC50 [15]: 5800 nM

Continued, in another order:

IC50 (HL-60 [3]): 660 nM
IC50 (HL-60 [4]): 928 nM
IC50 (Homo sapiens [5]): 520 nM
IC50 (Homo sapiens [6]): 2.6 nM
IC50 (Homo sapiens [7]): 9 nM
IC50 (Homo sapiens [8]): 106 nM
IC50 (Homo sapiens [9]): 89 nM
IC50 (Homo sapiens [10]): 57 nM
SMILES: CCCc1c(OCCCOc2ccc(-c3cscn3)c(OC)c2CC2CC2)ccc2c1OC(C(=O)O)CC2 (stereo in doubt; 35)
ED50 (Cavia porcellus [1]): 70 ng
ED50 (Cavia porcellus [2]): 3.4 mg/kg
ED50 (Mus musculus [11]): 12 mg/kg
ED50 (Mus musculus [12]): 0.8 mg
ED50 (Canis lupus familiaris [13]): 0.74 mg/kg
ED50 (Canis lupus familiaris [14]): 0.02 mg/kg

IC50 (Homo sapiens [10]; Homo sapiens): 230 nM
IC50 (Leukotriene B4 receptor): 430 nM
IC50 [15]: 100 nM
SMILES: CCCc1c(OCCCOc2ccc(-c3cocn3)c(OC)c2CCC)ccc2c1OC(C(=O)O)CC2 (stereo not given)

IC50 (Homo sapiens [10]; Homo sapiens): 90 nM
IC50 (Leukotriene B4 receptor): 287 nM
IC50 [15]: 93 nM
SMILES: CCCc1c(OCCCOc2ccc(-c3cscn3)c(OC)c2CCC)ccc2c1OC(C(=O)O)CC2 (stereo not given)

IC50 (Leukotriene B4 receptor): 1200 nM
IC50 [15]: 520 nM
SMILES: CCCc1c(OCCCOc2ccc(-c3c[nH]cn3)c(OC)c2CCC)ccc2c1OC(C(=O)O)CC2 (stereo not given)

IC50 (Homo sapiens [20]): 360 nM
IC50 (Homo sapiens [10]; Homo sapiens): 220 nM
IC50 [21]: 15.5 nM
SMILES: CCCc1c(OCCCOc2ccc(-c3cscn3)c(OC)c2CC2CC2)cccc1OCC(=O)O

IC50 (Homo sapiens [20]): 49 nM
IC50 (Homo sapiens [10]; Homo sapiens): 7 nM
IC50 [21]: 12.3 nM
SMILES: CCCc1c(OCCCOc2ccc(-c3cscn3)c(OC)c2CC2CC2)ccc2c1OC(CCC(=O)O)CC2 (stereo not given)

IC50 (Homo sapiens [22]): 106 nM
IC50 (Homo sapiens [23]): 5900 nM
IC50 (Homo sapiens [9]; Homo sapiens): 67 nM
IC50 (Homo sapiens [10]; Homo sapiens): 48 nM
IC50 (Homo sapiens [24]): 1410 nM
SMILES: CCCc1c(OCCCOc2ccc(-c3cscn3)c(OC)c2CC2CC2)ccc2c1OC(C(=O)O)CC2 (racemic)
ED50 (Cavia porcellus [1]): 18 ng
ED50 (Cavia porcellus [2]): 2.3 mg/kg
ED50 (Mus musculus [11]; Mus musculus, read-out: ED50): 7.1 mg/kg
ED50 (Canis lupus familiaris [13]): 0.2 mg/kg

IC50 (Homo sapiens [10]): 79 nM
SMILES: CCCc1c(OCCCOc2ccc(-c3cscn3)c(OC)c2CC2CC2)ccc2c1OC(C(=O)O)CC2 (stereo in doubt; -/-35)
ED50 (Cavia porcellus [1]): 98 ng
ED50 (Cavia porcellus [2]): 5.9 mg/kg
ED50 (Mus musculus [25]): 0.98 mg
ED50 (Mus musculus [11]): 11.7 mg/kg

IC50 (Homo sapiens [10]; Homo sapiens): 70 nM
IC50 (Leukotriene B4 receptor): 1540 nM
IC50 [15]: 26 nM
SMILES: CCCc1c(OCCCOc2ccc(-c3cscn3)c(OC)c2CCC)ccc2c1OC(CCC(=O)O)CC2 (stereo not given)

IC50 (Homo sapiens [10]; Homo sapiens): 23 nM
IC50 (Leukotriene B4 receptor): 110 nM
IC50 [15]: 25 nM
SMILES: C=CCc1c(OCCCOc2ccc3c(c2CCC)OC(C(=O)O)CC3)ccc(-c2cscn2)c1OC (stereo not given)

From ChEMBL document CHEMBL1128264, “Second-generation leukotriene B4 receptor antagonists related to SC-41930: heterocyclic replacement of the methyl ketone pharmacophore” (J Med Chem, 1995)
